Measured values from ChEMBL document CHEMBL4270630.

Legend:
Influenza A virus [1] = assay: Antiviral activity against Influenza A virus A/Virginia/ATCC3/2009(H1N1pdm) infected in MDCK cells after 3 days by MTS assay; format: functional, organism-based, Influenza A virus (A/Virginia/03/2009(H1N1)); conditions: 72 h
Procedure, shortened: (§1)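 Semi-confluent MDCK cells were infected at an MOI of 0.0004 PFU/cell in Ultra-MDCK infection medium with 2 μg/mL TPCK-trypsin, together with compounds. After 3 days at 35 °C, CPE was scored by microscopy and confirmed by MTS formazan viability. EC50 is the concentration giving 50% inhibition of virus-induced CPE. Values are means of two to five independent tests.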

[2] = (§2) Cytotoxicity against MDCK cells assessed as reduction in cell viability after 3 days by MTS assay; format: cell-based, Canis lupus familiaris; conditions: dog, MDCK cells
Influenza B virus [3] = assay: Antiviral activity against Influenza B virus B/HK/05/72 infected in MDCK cells assessed as reduction in virus-induced cytopathic effect after 3 days by microscopic method; format: functional, organism-based; conditions: B/Hong Kong/05/1972, MDCK, 72 h; procedure, shortened: as §1
H3N2 subtype [4] = assay: Antiviral activity against Influenza A virus A/HK/7/87(H3N2) infected in MDCK cells assessed as reduction in virus-induced cytopathic effect after 3 days by microscopic method; format: functional, organism-based; conditions: A/Hong Kong/7/1987(H3N2), 72 h; procedure, shortened: as §1
Influenza A virus [5] = assay: Antiviral activity against Influenza A virus A/Virginia/ATCC3/2009(H1N1pdm) infected in MDCK cells assessed as reduction in virus-induced cytopathic effect after 3 days by microscopic method; format: functional, organism-based, Influenza A virus (A/Virginia/03/2009(H1N1)); conditions: 72 h; procedure, shortened: as §1
[6] = Cytotoxicity against MDCK cells assessed as alteration in cell morphology after 3 days by microscopic method; format: cell-based, Canis lupus familiaris; conditions: dog
Procedure, shortened: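 Mock-infected MDCK cells were treated with compounds in parallel with the antiviral assay, 3 days at 35 °C. MCC is the concentration causing minimal change in cell morphology by microscopy. CC50 is the 50% cytotoxic concentration by MTS formazan viability assay.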

Influenza A virus [7] = assay: Antiviral activity against Influenza A virus A/PR/8/34(H1N1) infected in MDCK cells after 3 days by MTS assay; format: functional, organism-based, A/Puerto Rico/8/1934(H1N1); conditions: Influenza A virus, A/Puerto Rico/8/1934(H1N1), MDCK, 72 h; procedure, shortened: as §1
Influenza B virus [8] = assay: Antiviral activity against Influenza B virus B/HK/05/72 infected in MDCK cells after 3 days by MTS assay; format: functional, organism-based; conditions: B/Hong Kong/05/1972, MDCK, 72 h; procedure, shortened: as §1
H3N2 subtype [9] = assay: Antiviral activity against Influenza A virus A/HK/7/87(H3N2) infected in MDCK cells after 3 days by MTS assay; format: functional, organism-based; conditions: A/Hong Kong/7/1987(H3N2), 72 h; procedure, shortened: as §1
Influenza A virus [10] = assay: Antiviral activity against Influenza A virus A/PR/8/34(H1N1) infected in MDCK cells assessed as reduction in virus-induced cytopathic effect after 3 days by microscopic method; format: functional, organism-based, A/Puerto Rico/8/1934(H1N1); conditions: Influenza A virus, A/Puerto Rico/8/1934(H1N1), MDCK, 72 h; procedure, shortened: as §1
[11] = Cytotoxicity against HEL299 cells assessed as changes in cell morphology after 5 days by microscopic method; format: cell-based, HEL 299; conditions: human
Procedure, shortened: (§3)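 Confluent HEL 299 cells in medium with 2% FCS were exposed to HCoV-229E (100 CCID50/well) together with compounds and held for 5 days at 35 °C. EC50 (CPE reduction) and MCC (minimal morphology change) were determined by microscopy. SI is MCC/EC50.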

Human coronavirus 229E [12] = assay: Antiviral activity against Human coronavirus 229E infected in HEL299 cells assessed as reduction in virus induced cytopathic effect after 5 days by microscopic method; format: functional, organism-based; conditions: HEL 299, 120 h; procedure, shortened: as §3
MDCK = assay: as §2; format: cell-based, Canis lupus familiaris; conditions: dog, mdck, 72 h
Influenza B virus [13] = assay: Antiviral activity against Influenza B virus B/Ned/537/05 infected in MDCK cells after 3 days by MTS assay; format: functional, organism-based; conditions: B/Ned/537/05, MDCK, 72 h
Procedure, shortened: (§4)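 Semi-confluent MDCK cells were infected at an MOI of 0.0004 PFU/cell in Ultra-MDCK infection medium with 2 μg/mL TPCK-trypsin, together with compounds. After 3 days at 35 °C, CPE was scored by microscopy and confirmed by MTS formazan viability. Values are means of two to five independent tests.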

Human coronavirus 229E [14] = assay: Antiviral activity against Human coronavirus 229E infected in human A549 cells assessed as reduction in virus RNA level after 3 days by qRT-PCR method; format: functional; conditions: A549, 72 h
Procedure, shortened: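 Confluent A549 cells were infected with HCoV-229E in 2% FCS medium with compounds present. The inoculum was removed at 1 h and compounds were kept on at 35 °C. Supernatants were harvested at day 3, lysed at 75 °C for 10 min, and viral genome copies counted by one-step qRT-PCR.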

[15] = Cytotoxicity against human A549 cells assessed as changes in cell morphology after 3 days by microscopic method; format: cell-based
Procedure, shortened: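 Mock-infected A549 cells were incubated with compounds for 3 days. MCC is the concentration causing minimal change in cell morphology by microscopy.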

Influenza B virus [16] = assay: Antiviral activity against Influenza B virus B/Ned/537/05 infected in MDCK cells assessed as reduction in virus-induced cytopathic effect after 3 days by microscopic method; format: functional, organism-based; conditions: B/Ned/537/05, MDCK, 72 h; procedure, shortened: as §4

Compound	EC50 (Influenza A virus [1])	CC50 at 72 h [2]	EC50 (Influenza B virus [3])	EC50 (H3N2 subtype [4])	EC50 (Influenza A virus [5])	MCC at 72 h [6]	EC50 (Influenza A virus [7])	EC50 (Influenza B virus [8])	EC50 (H3N2 subtype [9])	EC50 (Influenza A virus [10])	MCC at 120 h [11]	EC50 (Human coronavirus 229E [12])	CC50 (MDCK)	EC50 (Influenza B virus [13])	EC90 (Human coronavirus 229E [14])	EC99 (Human coronavirus 229E [14])	MCC at 72 h [15]	EC50 (Influenza B virus [16])
CCCCCCOCc1cn([C@H]2C(=O)N[C@@H]3Cc4ccc(c(Cl)c4)Oc4cc5cc(c4O)Oc4ccc(cc4Cl)[C@@H](O[C@@H]4O[C@H](CO)[C@@H](O)[C@H](O)[C@H]4NC(C)=O)[C@H]4NC(=O)[C@H](NC(O)[C@@H]5NC(=O)[C@@H](NC3=O)c3cc(O)cc(c3)Oc3cc2ccc3O)c2ccc(O)c(c2)-c2c(O)cc(O)cc2[C@H](C(=O)O)NC4=O)nn1 (stereo not given in full)	> 100 µM	53 µM	17 µM	15 µM	> 100 µM	≥ 20 µM	> 100 µM	11 µM	13 µM	> 100 µM								
CCCCCCCCCCCCOCc1cn([C@H]2C(=O)N[C@@H]3Cc4ccc(c(Cl)c4)Oc4cc5cc(c4O)Oc4ccc(cc4Cl)[C@@H](O[C@@H]4O[C@H](CO)[C@@H](O)[C@H](O)[C@H]4NC(C)=O)[C@H]4NC(=O)[C@H](NC(O)[C@@H]5NC(=O)[C@@H](NC3=O)c3cc(O)cc(c3)Oc3cc2ccc3O)c2ccc(O)c(c2)-c2c(O)cc(O)cc2[C@H](C(=O)O)NC4=O)nn1 (stereo not given in full)	> 100 µM	2.3 µM	> 100 µM	> 100 µM	> 100 µM	9.3 µM	> 100 µM	> 100 µM	> 100 µM	> 100 µM								
CC(=O)N[C@H]1[C@H](O[C@@H]2c3ccc(c(Cl)c3)Oc3cc4cc(c3O)Oc3ccc(cc3Cl)C[C@H]3NC(=O)[C@H](n5cc(COC[C@H]6O[C@@H]7OC(C)(C)O[C@@H]7[C@H]7OC(C)(C)O[C@H]76)nn5)c5ccc(O)c(c5)Oc5cc(O)cc(c5)[C@H](NC3=O)C(=O)N[C@H]4C(O)N[C@H]3C(=O)N[C@H]2C(=O)N[C@@H](C(=O)O)c2cc(O)cc(O)c2-c2cc3ccc2O)O[C@H](CO)[C@@H](O)[C@@H]1O (stereo not given in full)	43 µM	> 100 µM	39 µM	39 µM	45 µM	≥ 100 µM	47 µM	29 µM	24 µM	52 µM								
CCCCCCCCCCCCCCCCOCc1cn([C@H]2C(=O)N[C@@H]3Cc4ccc(c(Cl)c4)Oc4cc5cc(c4O)Oc4ccc(cc4Cl)[C@@H](O[C@@H]4O[C@H](CO)[C@@H](O)[C@H](O)[C@H]4NC(C)=O)[C@H]4NC(=O)[C@H](NC(O)[C@@H]5NC(=O)[C@@H](NC3=O)c3cc(O)cc(c3)Oc3cc2ccc3O)c2ccc(O)c(c2)-c2c(O)cc(O)cc2[C@H](C(=O)O)NC4=O)nn1 (stereo not given in full)	1.8 µM	7.6 µM	1.8 µM	≤ 8.9 µM	1.8 µM	≥ 4 µM	1.8 µM	1.3 µM	≤ 1.6 µM	1.6 µM								
CCCCCCSC1=C(SCCCCCC)C(=O)N(CCOCCOCCOCCOCc2cn(C3C(=O)N[C@@H]4Cc5ccc(c(Cl)c5)Oc5cc6cc(c5O)Oc5ccc(cc5Cl)[C@@H](O[C@@H]5O[C@H](CO)[C@@H](O)[C@H](O)[C@H]5NC(C)=O)[C@H]5NC(=O)[C@H](NC(O)[C@@H]6NC(=O)[C@@H](NC4=O)c4cc(O)cc(c4)Oc4cc3ccc4O)c3ccc(O)c(c3)-c3c(O)cc(O)cc3[C@H](C(=O)O)NC5=O)nn2)C1=O (stereo not given in full)	6 µM			2 µM	2.7 µM	20 µM	3.5 µM		2.9 µM	2 µM	≥ 20 µM	5.4 µM	65 µM	3.6 µM	7.6 µM	21 µM	> 50 µM	1.8 µM
CCCCCCSC1=C(SCCCCCC)C(=O)N(Cc2cn(C3C(=O)N[C@@H]4Cc5ccc(c(Cl)c5)Oc5cc6cc(c5O)Oc5ccc(cc5Cl)[C@@H](O[C@@H]5O[C@H](CO)[C@@H](O)[C@H](O)[C@H]5NC(C)=O)[C@H]5NC(=O)[C@H](NC(O)[C@@H]6NC(=O)[C@@H](NC4=O)c4cc(O)cc(c4)Oc4cc3ccc4O)c3ccc(O)c(c3)-c3c(O)cc(O)cc3[C@H](C(=O)O)NC5=O)nn2)C1=O (stereo not given in full)	2.9 µM			1.9 µM	4 µM	≥ 4 µM	> 100 µM		1.9 µM	3.1 µM	≥ 20 µM	8.9 µM	12 µM	2.7 µM	6.4 µM	9.5 µM	≥ 50 µM	2.3 µM
CCCCCCSC1=C(SCCCCCC)C(=O)N([C@H]2C(=O)N[C@@H]3Cc4ccc(c(Cl)c4)Oc4cc5cc(c4O)Oc4ccc(cc4Cl)[C@@H](O[C@@H]4O[C@H](CO)[C@@H](O)[C@H](O)[C@H]4NC(C)=O)[C@H]4NC(=O)[C@H](NC(O)[C@@H]5NC(=O)[C@@H](NC3=O)c3cc(O)cc(c3)Oc3cc2ccc3O)c2ccc(O)c(c2)-c2c(O)cc(O)cc2[C@H](C(=O)O)NC4=O)C1=O (stereo not given in full)	> 100 µM			> 100 µM	> 100 µM	4 µM	> 100 µM		> 100 µM	> 100 µM	≥ 20 µM	5.4 µM	9.8 µM	> 100 µM	5.8 µM	9.4 µM	50 µM	> 100 µM
CCCCCCCCOCc1cn(CCOCCOCCOCCOCc2cn([C@H]3C(=O)N[C@@H]4Cc5ccc(c(Cl)c5)Oc5cc6cc(c5O)Oc5ccc(cc5Cl)[C@@H](O[C@@H]5O[C@H](CO)[C@@H](O)[C@H](O)[C@H]5NC(C)=O)[C@H]5NC(=O)[C@H](NC(O)[C@@H]6NC(=O)[C@@H](NC4=O)c4cc(O)cc(c4)Oc4cc3ccc4O)c3ccc(O)c(c3)-c3c(O)cc(O)cc3[C@H](C(=O)O)NC5=O)nn2)nn1 (stereo not given in full)	> 100 µM			> 100 µM	> 100 µM	20 µM	> 100 µM		> 100 µM	> 100 µM	100 µM	8.9 µM	19 µM	> 100 µM	23 µM	30 µM	> 50 µM	> 100 µM
CCCCCCOCc1cn(CCOCCOCCOCCOCc2cn([C@H]3C(=O)N[C@@H]4Cc5ccc(c(Cl)c5)Oc5cc6cc(c5O)Oc5ccc(cc5Cl)[C@@H](O[C@@H]5O[C@H](CO)[C@@H](O)[C@H](O)[C@H]5NC(C)=O)[C@H]5NC(=O)[C@H](NC(O)[C@@H]6NC(=O)[C@@H](NC4=O)c4cc(O)cc(c4)Oc4cc3ccc4O)c3ccc(O)c(c3)-c3c(O)cc(O)cc3[C@H](C(=O)O)NC5=O)nn2)nn1 (stereo not given in full)	> 100 µM			> 100 µM	> 100 µM	100 µM	> 100 µM		> 100 µM	> 100 µM	≥ 100 µM	44 µM	51 µM	> 100 µM	25 µM	44 µM	> 50 µM	> 100 µM
